From ChEMBL document CHEMBL1135907, “Novel 5-substituted 2,4-thiazolidinedione and 2,4-oxazolidinedione derivatives as insulin sensitizers with antidiabetic activities” (J Med Chem, 2002)

Key:
[1] = Plasma lipid-lowering activity at a dosage of 0.005% in the diet in KKA(y) mice.; assay type: functional, Mus musculus
Outline: (§1)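 KKAy mice (9–13 weeks old), five per group, on powdered CE-2 diet containing compound at 0.001, 0.005 or 0.01% for 4 d. Plasma triglyceride from orbital-vein blood measured enzymatically and reported as maximum percent reduction from control; Dunnett's test; less than 10% reduction flagged.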

[2] = Plasma glucose-lowering activity at a dosage of 0.005% in the diet in KKA(y) mice.; assay type: functional, Mus musculus
Outline: (§2)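 KKAy mice (9–13 weeks old), five per group, grouped by blood glucose after 3 d on powdered CE-2 chow. Dietary admixture at 0.001, 0.005 or 0.01% for 4 d, food and water ad libitum. Orbital-vein plasma glucose measured enzymatically and expressed as maximum percent reduction versus control; Dunnett's test.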

[3] = Plasma glucose-lowering activity at a dosage of 0.001% in the diet in KKAy mice; assay type: functional, Mus musculus; outline: as §2
[4] = Plasma lipid-lowering activity at a dosage of 0.001% in the diet in KKAy mice; assay type: functional, Mus musculus; outline: as §1
Mus musculus [5] = organism: Mus musculus; assay: Effective dose for 25% reduction in plasma glucose-lowering activity of KKAy mice; assay type: functional
Outline: (§3)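 KKAy mice (9–13 weeks old), five per group, allocated by blood glucose after 3 d on powdered CE-2 chow. Compounds given as dietary admix at three levels chosen from first screening, 4 d ad libitum. Orbital-vein plasma glucose assayed enzymatically. Dose in mg/kg/d computed from food intake and body weight; ED25 derived by linear regression.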

Mus musculus [6] = organism: Mus musculus; assay: Plasma glucose-lowering activity at a dosage of 0.01% in the diet in KKAy mice; assay type: functional; outline: as §2
[7] = Plasma lipid-lowering activity at a dosage of 0.01% in the diet in KKAy mice; assay type: functional, Mus musculus; outline: as §1
Mus musculus [8] = organism: Mus musculus; assay: Plasma lipid-lowering activity at a dosage of 0.005% in the diet in KKAy mice;LA denotes less than 10% reduction at this dosage; assay type: functional, organism-based; outline: as §1
RXR alpha/PPAR gamma = biological target: T1, RXR alpha/PPAR gamma (Homo sapiens, UniProt P19793+P37231); assay: Transcriptional activation in COS cells expressing PPAR gamma and RXR alpha
T1 sequence (P37231 whole entry): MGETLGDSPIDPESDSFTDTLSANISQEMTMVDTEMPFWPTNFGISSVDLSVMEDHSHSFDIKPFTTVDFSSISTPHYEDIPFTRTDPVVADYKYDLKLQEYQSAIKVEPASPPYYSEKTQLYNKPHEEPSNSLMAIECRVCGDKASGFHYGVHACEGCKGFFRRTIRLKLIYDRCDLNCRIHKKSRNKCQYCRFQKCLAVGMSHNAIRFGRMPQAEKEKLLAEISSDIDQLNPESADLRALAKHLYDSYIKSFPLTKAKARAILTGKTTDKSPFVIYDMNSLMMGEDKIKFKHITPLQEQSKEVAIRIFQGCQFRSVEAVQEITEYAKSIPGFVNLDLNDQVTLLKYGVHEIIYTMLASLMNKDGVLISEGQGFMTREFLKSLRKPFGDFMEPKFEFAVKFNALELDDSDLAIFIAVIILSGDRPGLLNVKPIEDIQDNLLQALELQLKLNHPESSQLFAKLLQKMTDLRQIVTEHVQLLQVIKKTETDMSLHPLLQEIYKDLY
T1 sequence (P19793 whole entry): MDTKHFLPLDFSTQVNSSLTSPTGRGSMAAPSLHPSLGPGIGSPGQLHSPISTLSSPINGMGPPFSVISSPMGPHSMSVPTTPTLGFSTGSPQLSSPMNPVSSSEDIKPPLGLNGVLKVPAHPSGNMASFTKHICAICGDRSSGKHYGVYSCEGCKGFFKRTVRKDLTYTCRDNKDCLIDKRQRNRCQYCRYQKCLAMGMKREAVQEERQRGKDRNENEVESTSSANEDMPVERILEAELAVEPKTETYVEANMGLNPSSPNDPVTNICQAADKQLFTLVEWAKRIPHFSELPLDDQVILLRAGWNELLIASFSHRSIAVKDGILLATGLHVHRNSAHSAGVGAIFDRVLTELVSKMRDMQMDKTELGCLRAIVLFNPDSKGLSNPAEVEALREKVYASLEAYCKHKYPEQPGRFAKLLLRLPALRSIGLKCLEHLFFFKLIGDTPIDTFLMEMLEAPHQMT

Rattus norvegicus [9] = organism: Rattus norvegicus; assay: Effective dose for 25% reduction in plasma glucose-lowering activity in Wistar fatty rats; assay type: functional
Outline: (§4)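 Wistar fatty rats (10–15 weeks old), five per group, allocated by plasma glucose and triglyceride. Oral dosing by stomach tube once daily for 6 d at three doses, suspended in 0.5% methyl cellulose; CE-2 pellets and water ad libitum. Tail-vein plasma glucose measured; ED25 taken from the three-dose response by linear regression.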

Rattus norvegicus [10] = assay: Plasma concentration at a dose of 1 mg/kg in Jc1SD rats after intravenous administration upon racemisation after 10 min; assay type: functional, organism-based; set-up: dose 1 mg/kg
Rattus norvegicus [11] = assay: Plasma concentration at a dose of 1 mg/kg in Jc1SD rats after intravenous administration upon racemisation after 5 min; assay type: functional, organism-based; set-up: dose 1 mg/kg
Rattus norvegicus [12] = assay: Plasma concentration of enantiomer at a dose of 1 mg/kg in Jc1SD rats after intravenous administration upon racemisation after 15 min; assay type: functional, organism-based; set-up: dose 1 mg/kg
Rattus norvegicus [13] = assay: Plasma concentration at a dose of 1 mg/kg in Jc1SD rats after intravenous administration upon racemisation after 120 min; assay type: functional, organism-based; set-up: dose 1 mg/kg
Rattus norvegicus [14] = assay: Plasma concentration of enantiomer at a dose of 1 mg/kg in Jc1SD rats after intravenous administration upon racemisation after 60 min; assay type: functional, organism-based; set-up: dose 1 mg/kg
Rattus norvegicus [15] = assay: Plasma concentration of enantiomer at a dose of 1 mg/kg in Jc1SD rats after intravenous administration upon racemisation after 10 min; assay type: functional, organism-based; set-up: dose 1 mg/kg
Rattus norvegicus [16] = assay: Plasma concentration at a dose of 1 mg/kg in Jc1SD rats after intravenous administration upon racemisation after 60 min; assay type: functional, organism-based; set-up: dose 1 mg/kg
Rattus norvegicus [17] = assay: Plasma concentration at a dose of 1 mg/kg in Jc1SD rats after intravenous administration upon racemisation after 30 min; assay type: functional, organism-based; set-up: dose 1 mg/kg
Rattus norvegicus [18] = assay: Plasma concentration of enantiomer at a dose of 1 mg/kg in Jc1SD rats after intravenous administration upon racemisation after 5 min; assay type: functional, organism-based; set-up: dose 1 mg/kg
Rattus norvegicus [19] = assay: Plasma concentration of enantiomer at a dose of 1 mg/kg in Jc1SD rats after intravenous administration upon racemisation after 30 min; assay type: functional, organism-based; set-up: dose 1 mg/kg
Rattus norvegicus [20] = assay: Plasma concentration of enantiomer at a dose of 1 mg/kg in Jc1SD rats after intravenous administration upon racemisation after 120 min; assay type: functional, organism-based; set-up: dose 1 mg/kg
Rattus norvegicus [21] = assay: Plasma concentration at a dose of 1 mg/kg in Jc1SD rats after intravenous administration upon racemisation after 15 min; assay type: functional, organism-based; set-up: dose 1 mg/kg
Mus musculus [22] = organism: Mus musculus; assay: Effective dose for 25% reduction in plasma glucose-lowering activity in KKAy mice; assay type: functional; outline: as §3
Rattus norvegicus [23] = organism: Rattus norvegicus; assay: (§5) Effective dose for 25% reduction in glucose-lowering activity in Wistar fatty rats; assay type: functional; outline: as §4
Mus musculus [24] = organism: Mus musculus; assay: Effective dose for 25% reduction in plasma lipid-lowering activity in KKAy mice; assay type: functional
Outline: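 Male/female not stated; KKAy mice, 9–13 weeks old, fed powdered CE-2 chow 3 d, grouped (five per group) by blood glucose. Compounds given as dietary admixture at three levels (0.01, 0.005 or 0.001% in diet) for 4 d. Orbital-vein plasma triglyceride measured enzymatically as % reduction vs control; dose (mg/kg/d) from food intake and body weight; ED25 by linear regression.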

Rattus norvegicus [25] = organism: Rattus norvegicus; assay: as §5; assay type: functional; remark: listed apart in the source
Outline: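 Wistar fatty rats, 10–15 weeks old, grouped five per group by plasma glucose and triglyceride. Compound suspended in 0.5% methyl cellulose, given orally by stomach tube once daily for 6 d at three concentrations. Animals had CE-2 pellets and water ad libitum. Plasma glucose measured enzymatically on tail-vein blood. ED25 (mg/kg/d) for 25% reduction from control derived by linear regression over the three doses.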

Cc1oc(-c2ccccc2)nc1CCOc1ccc(CCC2OC(=O)NC2=O)cc1 (centres undefined) showed an Activity [1] of 53, an Activity [2] of 56 and an Activity [3] of 18. The Activity [4] was 15 and the ED25 (Mus musculus [5]) was 4.83 mg/kg/day.

In the case of Cc1oc(-c2ccccc2)nc1CCOc1ccc(CCCC2OC(=O)NC2=O)cc1 (centres undefined), the Activity [1] is reported as 41, the Activity [2] is reported as 49 and the Activity [3] is reported as 11. The Activity [4] was 26 and the ED25 (Mus musculus [5]) was 2.91 mg/kg/day.

For Cc1oc(-c2ccccc2)nc1CCOc1ccc(CCCC2SC(=O)NC2=O)cc1 (centres undefined), the Activity [1] was 18, the Activity (Mus musculus [6]) was 35 and the Activity [2] was 26. The Activity [7] was 42.

For Cc1oc(-c2ccccc2)nc1COc1ccc(CC2OC(=O)NC2=O)cc1 (centres undefined), the Activity [2] was 29 and the LA (Mus musculus [8]) was “Less than 10% reduction at this dosage”.

COc1cc(CCCC2SC(=O)NC2=O)ccc1OCc1nc(-c2ccccc2)oc1C (centres undefined) gave an Activity [1] of 58, an Activity [2] of 54 and an Activity [3] of 12. It also gave an Activity [4] of 24 and an ED25 (Mus musculus [5]) of 3.17 mg/kg/day.

In the case of COc1cc(CCCC2OC(=O)NC2=O)ccc1OCc1nc(-c2ccco2)oc1C (stereo in doubt; 64), the Activity [1] is reported as 74, the EC50 (RXR alpha/PPAR gamma) is reported as 24.1 nM and the Activity [2] is reported as 58. The Activity [3] was 39, the Activity [4] was less than 10 and the ED25 (Rattus norvegicus [9]) was 0.069 mg/kg/day.

COc1cc(CCCC2OC(=O)NC2=O)ccc1OCc1nc(-c2ccco2)oc1C (single isomer, unassigned; (-)) gave a Concentration (Rattus norvegicus [10]) of 0.04 µg/mL, a Concentration (Rattus norvegicus [11]) of 0.04 µg/mL and a Concentration (Rattus norvegicus [12]) of 3.97 µg/mL. It also gave a Concentration (Rattus norvegicus [13]) of 0.07 µg/mL, a Concentration (Rattus norvegicus [14]) of 2.94 µg/mL and a Concentration (Rattus norvegicus [15]) of 4.3 µg/mL. The Concentration (Rattus norvegicus [16]) was 0.07 µg/mL, the Concentration (Rattus norvegicus [17]) was 0.05 µg/mL and the Concentration (Rattus norvegicus [18]) was 4.78 µg/mL. For the same molecule, the Concentration (Rattus norvegicus [19]) was 3.65 µg/mL, the Concentration (Rattus norvegicus [20]) was 1.61 µg/mL and the Concentration (Rattus norvegicus [21]) was 0.04 µg/mL.

Cc1sc(-c2ccccc2)nc1COc1ccc(CCCC2OC(=O)NC2=O)cc1 (single isomer, unassigned; (+)) showed an EC50 (RXR alpha/PPAR gamma) of 269 nM, an ED25 (Mus musculus [22]) of 1.44 mg/kg/day and an ED25 (Rattus norvegicus [23]) of 0.23 mg/kg/day.

Work on CC1(COc2ccc(CC3SC(=O)NC3=O)cc2)CCCCC1 (centres undefined) [CIGLITAZONE] yielded an ED25 (Mus musculus [24]) of 25 mg/kg/day.

Molecule CCc1ccc(CCOc2ccc(CC3SC(=O)NC3=O)cc2)nc1.Cl (centres undefined) [PIOGLITAZONE HYDROCHLORIDE] has an ED25 (Rattus norvegicus [25]) of 0.5 mg/kg/day and an ED25 (Mus musculus [24]) of 6 mg/kg/day.

COc1cc(CCCC2OC(=O)NC2=O)ccc1OCc1nc(-c2ccco2)oc1C (stereo in doubt; (+)-64) gave an EC50 (RXR alpha/PPAR gamma) of 8.87 nM, an Activity [3] of 45 and an Activity [4] of 32. The ED25 (Rattus norvegicus [9]) was 0.05 mg/kg/day.
